HSP90 inh – HSP90 inhibitors, primary screen, cell lysate, luminescence. Heat shock protein HSP 90 (rabbit reticulocyte lysate; luciferase refolding). Rabbit reticulocyte lysate, luciferase refolding luminescence, 3 h. inhibition, % at 5.6 µM. hit rate 0.91% among 290,000;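 active = inhibition above the screen-wide mean plus 3 SD, computed separately per campaign, cut at about 16% in these data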;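 also: inhibitors lower the luminescence because luciferase stays unfolded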
HSF-1 act – HSF-1 activators, primary screen, NIH3T3-HGL cells, MG132 stress, luminescence, single point; NIH3T3-HGL HSF-1 luciferase reporter, 8 h; 100% = twice DMSO control signal; activation, % at 9 µM; hit rate 1.7% among 300,000; AID 504408, 2011;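 active = mean replicate activation of at least 50% with a set share of replicates each reaching 50%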
HKDC1 inh – HKDC1 hexokinase inhibitors, primary screen, biochemical, fluorescence, uHTS. hit rate 0.16% among 340,000. Q2TB90. inhibition, % at 20 µM. recombinant HKDC1, G6PDH/diaphorase resazurin coupled fluorescence;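 active = inhibition above about 35% when tested at 20 µM, limit read from the data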
Target sequence (Q2TB90 whole entry, looked up): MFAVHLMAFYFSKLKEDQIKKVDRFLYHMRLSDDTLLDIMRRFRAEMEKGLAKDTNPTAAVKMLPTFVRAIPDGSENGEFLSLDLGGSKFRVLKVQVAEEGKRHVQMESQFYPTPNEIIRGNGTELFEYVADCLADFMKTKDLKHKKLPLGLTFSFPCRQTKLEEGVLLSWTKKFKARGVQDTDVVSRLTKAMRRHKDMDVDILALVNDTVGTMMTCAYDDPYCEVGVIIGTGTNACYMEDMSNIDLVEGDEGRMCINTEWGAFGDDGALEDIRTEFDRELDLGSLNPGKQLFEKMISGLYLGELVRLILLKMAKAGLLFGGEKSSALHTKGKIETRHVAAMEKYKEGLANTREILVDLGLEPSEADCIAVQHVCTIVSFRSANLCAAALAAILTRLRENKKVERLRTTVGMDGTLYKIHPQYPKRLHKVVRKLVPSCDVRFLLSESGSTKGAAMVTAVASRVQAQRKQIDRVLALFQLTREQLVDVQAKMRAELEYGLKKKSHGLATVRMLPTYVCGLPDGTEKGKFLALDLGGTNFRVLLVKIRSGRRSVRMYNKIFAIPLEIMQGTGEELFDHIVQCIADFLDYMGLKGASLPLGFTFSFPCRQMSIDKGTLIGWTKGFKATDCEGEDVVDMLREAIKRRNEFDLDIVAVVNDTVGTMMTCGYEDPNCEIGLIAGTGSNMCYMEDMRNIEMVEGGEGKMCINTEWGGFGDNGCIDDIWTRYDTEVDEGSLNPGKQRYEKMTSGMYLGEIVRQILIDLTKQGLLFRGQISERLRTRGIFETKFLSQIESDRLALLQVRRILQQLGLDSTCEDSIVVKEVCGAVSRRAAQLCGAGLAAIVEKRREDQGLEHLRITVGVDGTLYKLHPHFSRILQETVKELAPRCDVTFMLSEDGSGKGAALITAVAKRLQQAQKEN
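test system = in-house recombinant HK5 (HKDC1) enzyme | amount = HKDC1 at 5 µg/mL | control set = DMSO-enzyme wells negative, buffer-substituted wells positive | compound = one dose of 20 µM, 1% DMSO | schedule = reaction time 90 min, room temperature, protected from light | technique = resorufin fluorescence at 613 nm | reagent = glucose with 1 mM ATP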
HSF1 inh – HSF1 inhibitors in luciferase reporter cells, primary screen, cell-based, NIH3T3, luminescence; AID 2098, 2009; hit rate 0.77% among 300,000; activity change, negative = inhibition, % at 7.5 µM (by protocol); NIH3T3-HGL HSE-luciferase, MG132-induced, luminescence 8 h; stronger effect = lower value;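 active = more than half of replicate wells show activity change below -50%, luminescence cut by over half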;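 also: luciferase reports HSF-1 transcriptional activity via heat shock element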
Hsp70 activator – Hsp70 transcriptional activators, primary screen, cell-based, HeLa, Hsp70 promoter luciferase, luminescence, 10 µM; activation, % at 10 µM; HeLa Hsp70 promoter luciferase reporter; scaled: vehicle 0, proteasome-inhibitor control 100%; hit rate 0.04% among 200,000;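 active = activation above the mean across all tested compounds plus 3 SD, cutoff set per campaign, cut at about 5.5% in these data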
Tb hexokinase – Trypanosoma brucei hexokinase 1 inhibitors, primary screen, biochemical, G6PDH-coupled NADH absorbance, MLSCN library. hexokinase 1 [Trypanosoma brucei]. recombinant TbHK1, G6PDH-coupled NADH A340. inhibition, % at 10 µM. hit rate 0.11% among 220,000. AID 1430, 2008;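 active = inhibition of 50% or more in the single-dose primary screen; inactive = inhibition below 50%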
A number is an active result; i = inactive; nt = no result given. Hits are enriched below; roughly 3.1% of the tested compounds scored in any of these assays.

SMILES	HSP90 inh	HSF-1 act	HKDC1 inh	HSF1 inh	Hsp70 activator	Tb hexokinase
BrC(/C=N/Nc1nc(N2CCOCC2)nc(N2CCOCC2)n1)=C/c1ccccc1	i	64	i	i	i	i
CCOc1ccccc1NC(=O)CSc1nnc(CNC(=O)c2c(F)cccc2Cl)o1	i	i	i	i	nt	nt
CCCc1c(C(=O)N/N=C(/C)c2ccncc2)nnn1-c1nonc1N	i	i	i	i	nt	nt
CC1(C)CC(=O)C(C(C2=C(O)CC(C)(C)CC2=O)c2ccc(Br)s2)C(=O)C1 (centres undefined)	i	123.8	i	i	i	i
Cc1cccc(NC(=O)/C=C/c2ccc(Cl)cc2)n1	i	67	i	i	i	i
CC(C)N1CCc2c(sc(NC(=O)c3ccc4ccccc4c3)c2C(N)=O)C1	i	i	i	-60	nt	nt
NC(=O)C1(c2ccccc2)OC1c1ccccc1 (centres undefined)	nt	i	i	i	nt	nt
COc1ccc(C(=O)c2c(C(F)(F)F)oc3c2C(=O)c2ccccc2C3=O)cc1	i	i	i	-94	i	i
COc1ccccc1/C=C/C(=O)Nc1cccnc1	i	i	i	i	nt	nt
Fc1cccc(Cl)c1/C=C/c1cnc2ccccc2n1	17	i	i	i	nt	nt
COc1c(Cl)cccc1-c1cn2ccc(C)cc2n1	i	58	i	i	nt	i
O=C(CSc1nc(-c2ccc(F)cc2)nc2c1Cc1ccccc1O2)Nc1cccc(C(=O)O)c1	i	i	57	i	i	i
C=CCN1C(=O)c2ccc(C(=O)N3CCN(S(=O)(=O)c4cccc(Cl)c4)CC3)cc2C1=O	i	i	i	i	nt	nt
S=C1SCN(Cc2ccccc2)CN1Cc1ccccc1	i	i	i	i	nt	nt
CC(=O)C1=C(c2ccc(Br)cc2)C(=O)c2ccccc2C1=O	i	i	83	i	i	i
Cc1ccc(O)c(NC(=O)CSc2ccc(Cl)cc2)c1	i	162	i	i	i	i
N/C(=N\OC(=O)/C=C/c1ccccc1Cl)c1cccnc1	i	57	i	i	nt	i
O=C(Nc1ccc(Nc2ccccc2)cc1)c1ccco1	i	67	i	i	i	i
CC1=CCC2C(=O)N(c3ccc(C)c(Br)c3)C(=O)C2C1 (centres undefined)	i	i	i	-76	i	i
Cc1cc(Oc2ccc(OCC(N)=O)nn2)nc(Cl)n1	i	i	i	i	i	i
COc1ccccc1S(=O)(=O)N1CCNC(=O)C1	nt	nt	i	nt	nt	nt
Cc1cccc(NC(=S)NNC(=O)c2sccc2C)c1	i	56.8	i	i	i	i
O=C1CC(c2ccccc2)CC(O)=C1C=Nc1cccc(Cl)c1 (centres undefined)	i	120	i	i	i	i
c1cc2c(cc1C1=NNC(=NC3CC3)SC1)OCCO2	76	i	i	i	i	i
Cc1ccc(NC(=O)C(=O)c2ccc(C)cc2)cc1	i	61	i	i	nt	nt
SMILES	HSP90 inh	HSF-1 act	HKDC1 inh	HSF1 inh	Hsp70 activator	Tb hexokinase
CC1CCN(S(=O)(=O)c2ccc3c(c2)C(=NO)c2cc(S(=O)(=O)N4CCC(C)CC4)ccc2-3)CC1	i	nt	i	nt	i	i
Cc1cnc(NC(=O)c2sc3ccccc3c2Cl)s1	i	i	i	i	i	i
CN(CC(=O)Nc1ncn[nH]1)S(=O)(=O)c1cc(Cl)ccc1Cl	i	i	i	i	nt	nt
C=CCc1ccc(OCc2ccc(C(=O)Nc3ccc(NC(C)=O)cc3)o2)c(OC)c1	i	57.2	i	i	nt	nt
CN(C(=O)COC(=O)c1ccc(=O)n(Cc2ccccc2)n1)C1CCCCC1	nt	nt	i	nt	nt	nt
CCN(C(=O)c1ccco1)c1nnc(-c2cccnc2)s1	i	i	i	i	nt	nt
Cc1ccc(CNC(=O)c2nn(C)c(C)c2[N+](=O)[O-])cc1	i	i	i	i	i	i
O=c1[nH]c(COc2ccc(Br)cc2Cl)nc2ccccc12	i	90	i	i	nt	nt
Cc1ccc(NC(=O)CSc2nnc(CSc3nc(C)cc(C)n3)n2Cc2ccco2)c(C)c1	i	i	i	i	i	i
COc1ccc(C(CNC(=O)C(C)(C)Oc2ccc(Cl)cc2)N2CCOCC2)cc1 (centres undefined)	nt	nt	i	nt	nt	nt
COc1ccc(S(=O)(=O)CCC(=O)Nc2cc(C)ccc2OC)cc1	i	i	i	-66	i	i
O=C(OCc1ccc(F)cc1)c1ccc2c(c1)-c1ccccc1C2=O	i	nt	i	nt	i	i
O=C(COC(=O)c1ccccc1NCCO)Nc1cc(C(F)(F)F)ccc1N1CCOCC1	i	i	i	i	nt	nt
CC(=NNC(=S)Nc1ccc(C)cc1)c1ccccn1	nt	nt	i	nt	nt	nt
N#Cc1ccccc1NC(=O)COC(=O)c1ccc(F)cc1F	i	i	i	i	nt	nt
O=C(CCl)Nc1cn(-c2ccccc2)nc1-c1ccc(F)cc1	i	i	i	-84	i	i
CC(C(=O)Nc1ccc2c(c1)OCCO2)N(C)CC(=O)Nc1ccccc1Br (centres undefined)	nt	nt	i	nt	nt	nt
COc1ccc(OCCCCn2c(CO)nc3ccccc32)cc1	i	i	i	-54	nt	nt
Cc1ccc(NS(=O)(=O)c2cc(NC(=O)c3ccc4c(c3)NC(=O)CS4)ccc2C)c(C)c1	16.7	i	i	i	i	i
CCOc1ccc(-c2nc3ccccc3c(=O)o2)cc1	i	55	i	i	i	i
COc1cccc(CNc2nc3ccccc3n2C(C)C)c1O	i	182	i	i	nt	nt
CC(=O)n1c2c(c3ccccc31)OC(N)=C(C#N)C2c1cccc(Cl)c1Cl (centres undefined)	i	74	i	i	i	i
COC(=O)C1CCN(C(=O)/C=C/c2ccc(OC)cc2)CC1	i	i	i	i	i	i
Cc1cccnc1NC(=S)NC(=O)/C=C/c1ccccc1	i	56	i	i	i	i
Cn1cnnc1Sc1ccc(/C=C/C(=O)c2ccc(O)cc2)cc1[N+](=O)[O-]	i	58	i	i	i	i
CN1CCN(NS(=O)(=O)c2ccc(Cl)cc2)CC1	i	i	i	i	nt	nt

Bioassay records: PubChem BioAssay, several laboratories
